Results taken from ChEMBL document CHEMBL4024800, “α-Amino-β-carboxymuconate-ε-semialdehyde Decarboxylase (ACMSD) Inhibitors as Novel Modulators of De Novo Nicotinamide Adenine Dinucleotide (NAD+) Biosynthesis” (J Med Chem, 2018).
The source made the active and inactive calls. No cut-off for these calls is given here.

What was measured:
[1] = Drug uptake in mouse central nervous system at 5 mg/kg, po in presence of P-gp inhibitor Elacridar; type: ADME, organism-based; settings: in vivo
[2] = species: Homo sapiens; assay: Activity at RXR (unknown origin)
Outline: (§1)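 Eight-point serial dilutions tested in an in-house AlphaScreen-based nuclear receptor panel; activity derived from nonlinear regression curves.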

[3] = biological target: 2-amino-3-carboxymuconate-6-semialdehyde decarboxylase (Homo sapiens, UniProt Q8TDX5); assay: Inhibition of ACMSD in human primary hepatocytes assessed as increase in intracellular NAD+ levels at 5 uM after 48 hrs by NAD/NADH-Glo assay; type: cell-based
Sequence of 2-amino-3-carboxymuconate-6-semialdehyde decarboxylase (Q8TDX5 whole entry, looked up): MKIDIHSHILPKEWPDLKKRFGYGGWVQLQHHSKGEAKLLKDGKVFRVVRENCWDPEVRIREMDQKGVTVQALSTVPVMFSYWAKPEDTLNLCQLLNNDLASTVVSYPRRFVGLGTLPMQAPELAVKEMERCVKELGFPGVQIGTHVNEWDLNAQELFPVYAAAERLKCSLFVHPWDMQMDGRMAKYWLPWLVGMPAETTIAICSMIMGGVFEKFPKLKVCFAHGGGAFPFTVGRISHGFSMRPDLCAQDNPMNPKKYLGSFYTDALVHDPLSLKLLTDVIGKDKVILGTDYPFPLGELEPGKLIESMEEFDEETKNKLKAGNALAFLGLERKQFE

[4] = biological target: Voltage-gated inwardly rectifying potassium channel KCNH2 (Homo sapiens, UniProt Q12809); assay: Displacement of red fluorescent channel ligand tracer from human ERG expressed in CHO cell membranes
Sequence of Voltage-gated inwardly rectifying potassium channel KCNH2 (Q12809 whole entry): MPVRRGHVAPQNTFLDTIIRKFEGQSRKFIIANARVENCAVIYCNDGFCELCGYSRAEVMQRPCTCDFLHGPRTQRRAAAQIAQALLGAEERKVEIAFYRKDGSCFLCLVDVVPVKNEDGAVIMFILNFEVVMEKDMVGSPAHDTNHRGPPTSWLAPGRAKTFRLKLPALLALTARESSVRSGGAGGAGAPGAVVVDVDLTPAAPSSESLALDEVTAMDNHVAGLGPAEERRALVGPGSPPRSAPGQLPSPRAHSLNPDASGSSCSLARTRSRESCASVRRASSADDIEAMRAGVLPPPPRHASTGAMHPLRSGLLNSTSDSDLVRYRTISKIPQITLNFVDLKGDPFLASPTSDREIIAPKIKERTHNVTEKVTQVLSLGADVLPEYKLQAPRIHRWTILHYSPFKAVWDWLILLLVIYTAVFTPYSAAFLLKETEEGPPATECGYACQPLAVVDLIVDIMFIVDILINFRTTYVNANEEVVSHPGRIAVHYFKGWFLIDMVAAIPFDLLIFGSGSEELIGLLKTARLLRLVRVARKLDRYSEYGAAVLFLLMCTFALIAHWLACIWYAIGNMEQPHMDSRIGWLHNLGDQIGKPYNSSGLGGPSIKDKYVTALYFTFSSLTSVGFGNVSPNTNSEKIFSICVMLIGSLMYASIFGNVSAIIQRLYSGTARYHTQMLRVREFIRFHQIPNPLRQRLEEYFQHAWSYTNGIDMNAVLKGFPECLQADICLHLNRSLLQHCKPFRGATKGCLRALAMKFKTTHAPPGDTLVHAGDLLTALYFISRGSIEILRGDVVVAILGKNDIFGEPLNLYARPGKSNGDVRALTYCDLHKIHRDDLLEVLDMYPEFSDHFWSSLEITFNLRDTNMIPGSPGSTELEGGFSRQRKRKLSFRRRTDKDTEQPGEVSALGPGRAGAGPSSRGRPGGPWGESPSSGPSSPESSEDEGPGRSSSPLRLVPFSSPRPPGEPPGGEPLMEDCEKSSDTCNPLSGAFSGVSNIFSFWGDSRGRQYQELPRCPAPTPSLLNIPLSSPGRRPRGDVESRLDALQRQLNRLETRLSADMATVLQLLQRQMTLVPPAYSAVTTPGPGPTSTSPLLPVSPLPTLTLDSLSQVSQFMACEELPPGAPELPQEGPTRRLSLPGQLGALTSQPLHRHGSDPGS
Outline: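 Fluorescence polarisation kit: membranes from CHO cells stably expressing hERG, with a red fluorescent high-affinity tracer; competitors detected by tracer displacement, seen as lowered polarisation. Final DMSO 1%; E-4031 reference.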

[5] = Half life in CD1 mouse at 0.5 mg/kg, iv measured up to 24 hrs post dose; type: ADME, organism-based; settings: in vivo
Outline: (§2)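 Mice given 0.5 mg/kg IV in saline containing 5% (v/v) DMSO and 20% (v/v) PEG400; blood pharmacokinetic parameters reported as means.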

[6] = species: Homo sapiens; assay: Activity at PPAR (unknown origin); outline: as §1
[7] = biological target: T1, Nuclear receptor subfamily 1 group I member 2 (Homo sapiens, UniProt O75469); assay: Activity at PXR (unknown origin); outline: as §1
T1 sequence (O75469 whole entry): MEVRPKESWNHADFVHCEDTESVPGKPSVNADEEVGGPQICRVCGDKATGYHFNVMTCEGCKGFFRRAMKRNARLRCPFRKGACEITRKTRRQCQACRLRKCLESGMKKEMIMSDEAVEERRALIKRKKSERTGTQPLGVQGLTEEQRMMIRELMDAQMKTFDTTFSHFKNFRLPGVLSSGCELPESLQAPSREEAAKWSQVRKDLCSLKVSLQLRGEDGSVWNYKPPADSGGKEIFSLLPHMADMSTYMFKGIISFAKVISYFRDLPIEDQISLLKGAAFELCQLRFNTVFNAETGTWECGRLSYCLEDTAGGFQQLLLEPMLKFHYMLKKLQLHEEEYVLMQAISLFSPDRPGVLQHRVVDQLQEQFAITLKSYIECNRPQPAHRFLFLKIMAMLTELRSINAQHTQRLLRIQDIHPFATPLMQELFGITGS

[8] = Volume of distribution at steady state in CD1 mouse at 0.5 mg/kg, iv measured up to 24 hrs post dose; type: ADME, organism-based; settings: in vivo, read-out: Vdss; outline: as §2
[9] = Ratio of AUClast in mouse kidney to blood at 5 mg/kg, po measured up to 8 hrs post dose
[10] = species: Homo sapiens; assay: Activity at TR (unknown origin); outline: as §1
[11] = biological target: T2, Cytochrome P450 3A1 (Rattus norvegicus, UniProt P04800); assay: Inhibition of recombinant rat CYP3A1 expressed in baculosomes expression system using fluorogenic-BOMCC as substrate by fluorescent homogeneous assay; type: ADME
T2 sequence (P04800 whole entry): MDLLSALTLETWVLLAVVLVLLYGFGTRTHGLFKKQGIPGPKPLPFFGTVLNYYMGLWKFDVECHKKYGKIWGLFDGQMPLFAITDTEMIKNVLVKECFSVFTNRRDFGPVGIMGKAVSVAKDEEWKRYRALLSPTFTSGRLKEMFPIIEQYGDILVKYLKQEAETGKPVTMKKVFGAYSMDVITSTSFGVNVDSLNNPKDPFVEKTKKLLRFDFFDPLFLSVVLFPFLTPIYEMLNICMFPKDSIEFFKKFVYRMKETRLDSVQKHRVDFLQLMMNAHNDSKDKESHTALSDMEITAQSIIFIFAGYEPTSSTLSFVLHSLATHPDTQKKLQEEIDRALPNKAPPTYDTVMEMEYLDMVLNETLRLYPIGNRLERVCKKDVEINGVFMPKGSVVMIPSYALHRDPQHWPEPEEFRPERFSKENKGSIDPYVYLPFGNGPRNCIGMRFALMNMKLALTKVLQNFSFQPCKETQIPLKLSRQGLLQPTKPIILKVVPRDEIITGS
Outline: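 Recombinant CYP baculosomes with fluorogenic substrates, at concentrations below their Km; homogeneous fluorescence read-out, run in triplicate. IC50 classes: <1 μM potent, 1–10 μM moderate, >10 μM weak or none.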

[12] = AUClast in mouse kidney at 5 mg/kg, po measured up to 8 hrs post dose; type: ADME, organism-based; parameters: time < 8 hr, dose 5 mg/kg, route oral
Outline: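 Mice dosed orally at 5 mg/kg in 0.5% (w/v) HPMC in water with 5% (v/v) DMSO; blood, liver and kidney concentrations followed to 8 h. AUC0–8h given in h·ng/mL; parameters reported as means.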

[13] = Apparent passive permeability from apical to basolateral side in MDCK2-MDR1 cells at 3 uM after 90 mins by LC-MS/MS analysis; type: ADME, cell-based, Canis lupus familiaris; settings: dog, MDCK-MDR1
Outline: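 MDCKII-MDR1 monolayers, HBSS transport medium pH 7.4; compound 3 μM for 90 min, run with and without a P-gp inhibitor, n = 3. Quantified by LC-MS/MS as analyte/internal-standard peak-area ratio; monolayer integrity checked with Lucifer yellow. Papp given in nm/sec, A>B.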

[14] = biological target: T3, Glucocorticoid receptor (Homo sapiens) (UniProt P04150); assay: Activity at GR (unknown origin); outline: as §1
T3 sequence (whole entry): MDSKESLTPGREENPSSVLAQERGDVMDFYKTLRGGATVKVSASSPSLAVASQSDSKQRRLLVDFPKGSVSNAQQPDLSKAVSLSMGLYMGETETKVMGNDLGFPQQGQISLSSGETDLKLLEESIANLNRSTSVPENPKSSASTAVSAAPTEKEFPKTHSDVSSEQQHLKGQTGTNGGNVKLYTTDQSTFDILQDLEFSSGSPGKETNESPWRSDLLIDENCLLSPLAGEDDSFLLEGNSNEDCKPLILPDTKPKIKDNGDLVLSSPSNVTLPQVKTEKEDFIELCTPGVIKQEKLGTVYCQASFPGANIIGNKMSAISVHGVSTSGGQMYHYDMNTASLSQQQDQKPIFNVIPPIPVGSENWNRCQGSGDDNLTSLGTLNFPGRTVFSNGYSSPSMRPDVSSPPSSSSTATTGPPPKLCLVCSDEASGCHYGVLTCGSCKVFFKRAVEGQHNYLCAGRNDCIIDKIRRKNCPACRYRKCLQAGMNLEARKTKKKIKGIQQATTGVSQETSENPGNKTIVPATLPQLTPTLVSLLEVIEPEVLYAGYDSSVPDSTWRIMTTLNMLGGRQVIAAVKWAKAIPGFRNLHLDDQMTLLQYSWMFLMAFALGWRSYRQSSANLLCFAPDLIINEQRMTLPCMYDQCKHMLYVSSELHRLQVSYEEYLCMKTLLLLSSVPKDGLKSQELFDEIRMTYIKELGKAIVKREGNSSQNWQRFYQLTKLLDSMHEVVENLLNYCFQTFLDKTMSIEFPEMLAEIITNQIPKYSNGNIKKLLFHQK

Drug uptake [1]: Not Active
Activity [2]: inactive
inhibition [3]: Active
half-life [5]: 320 min
Activity [6]: inactive
Activity [7]: Not Active
Vd [8]: 0.273 L/kg
Kp at 8 h [9]: 2.9
Activity [10]: inactive
IC50 [11]: > 10 µM
AUC(0-t) at 8 h [12]: 36600 ng·h/mL
Papp A→B at 1.5 h, 3 µM [13]: 0.456 ×10⁻⁶ cm/s
Activity [14]: inactive
Structure (SMILES): N#Cc1c(-c2cccs2)nc(SCc2cccc(CC(=O)O)c2)[nH]c1=O
inhibition (INH) [4]: Not Active
